Assay outcomes as filed in PubChem.
DTT redox prof – compounds producing H2O2 with reducing agent – biochemical, NIH compound library profiling, artefact control for MLSCN library redox annotation, primary screen; DTT-dependent redox cycling H2O2, phenol red/HRP absorbance; 100% = 100 µM peroxide control, 0% = buffer; activation, % at 10 µM; actives 0.03% (n = 200,000);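 active = activation of at least 50% relative to the plate's high and low controls in the primary single-dose screen; inactive = activation below 50%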;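 note: compound incubated with DTT at 0.8 mM final as the reducing agent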
ROMK mod – human ROMK K+ channel modulation, primary screen. P48048. Tet-inducible ROMK, thallium flux fluorescence; actives lie on both sides. B-score at 10 µM. actives 2% (n = 130,000);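 active = signal ratio slope over the read window, or its plate-corrected B-score, at least 3 SD from the plate mean, either direction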;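 note: B-score of the F/F0 ratio slope over 7 to 12 s after thallium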
MT stabilize HCS – stabilizes microtubules in HeLa cells; % tubulin-high responders, % at 10 µM; HeLa tubulin immunostaining HCS, 24 h; share of cells brighter than vehicle mean+2SD; actives 0.83% (n = 200,000); AID 2205;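 active = plate Z-score above 3 for both tubulin-high and condensed-nucleus cell shares, with cell loss under 80%, at 10 µM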;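 note: anti alpha tubulin signal scored within the nucleus-defined area of each cell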
Cl transport mod – modulates chloride dependent transport by human KCC2 | B-score of Tl+ flux slope (higher = more flux/activation; lower = inhibition) at 10 µM | AID 1456 | actives 2.2% (n = 190,000) | KCC2 cells, thallium flux FluoZin-2 fluorescence;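 active = thallium flux slope and its plate-corrected score both differing from the plate sample mean at a set confidence after two filtering rounds, in either direction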;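 note: slope of fluorescence scaled to starting intensity during 10 to 20 s after thallium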
Target sequence (Q9H2X9 whole entry, looked up): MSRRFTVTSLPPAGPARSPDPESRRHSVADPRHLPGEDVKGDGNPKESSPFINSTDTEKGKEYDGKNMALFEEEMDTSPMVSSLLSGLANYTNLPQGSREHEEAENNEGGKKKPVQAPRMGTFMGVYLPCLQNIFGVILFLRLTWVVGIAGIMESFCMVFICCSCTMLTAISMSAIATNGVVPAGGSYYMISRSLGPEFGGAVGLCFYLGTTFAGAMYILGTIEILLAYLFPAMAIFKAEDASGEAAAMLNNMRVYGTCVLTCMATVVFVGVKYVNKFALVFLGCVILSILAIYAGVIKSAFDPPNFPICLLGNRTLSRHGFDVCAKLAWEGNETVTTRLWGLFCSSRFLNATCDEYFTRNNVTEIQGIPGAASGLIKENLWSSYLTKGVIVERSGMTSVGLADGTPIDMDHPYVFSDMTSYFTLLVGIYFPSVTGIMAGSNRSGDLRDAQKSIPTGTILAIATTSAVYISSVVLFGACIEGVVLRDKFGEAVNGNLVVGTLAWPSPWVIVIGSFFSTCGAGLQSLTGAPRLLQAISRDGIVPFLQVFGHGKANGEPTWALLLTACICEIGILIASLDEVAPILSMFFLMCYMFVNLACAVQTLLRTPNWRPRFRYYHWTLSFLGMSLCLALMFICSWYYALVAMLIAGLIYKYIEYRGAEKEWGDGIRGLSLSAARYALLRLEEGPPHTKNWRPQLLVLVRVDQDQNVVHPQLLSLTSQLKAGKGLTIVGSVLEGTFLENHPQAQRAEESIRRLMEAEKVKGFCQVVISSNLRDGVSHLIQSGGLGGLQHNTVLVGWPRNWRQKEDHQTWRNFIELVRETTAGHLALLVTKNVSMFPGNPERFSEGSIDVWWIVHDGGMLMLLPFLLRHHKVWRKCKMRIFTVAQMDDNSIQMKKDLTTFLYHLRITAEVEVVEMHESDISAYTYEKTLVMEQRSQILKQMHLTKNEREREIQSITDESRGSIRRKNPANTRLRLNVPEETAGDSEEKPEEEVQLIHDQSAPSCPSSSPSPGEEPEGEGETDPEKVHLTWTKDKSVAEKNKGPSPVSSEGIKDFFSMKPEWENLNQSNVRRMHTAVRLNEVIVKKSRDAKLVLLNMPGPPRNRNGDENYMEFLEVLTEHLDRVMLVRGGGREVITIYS
bCat nuc transl – modulators of beta-catenin nuclear translocation. actives 0.3% (n = 190,000). nuclear translocation activity, % at 5 µM. HeLa beta-catenin nuclear translocation, immunofluorescence imaging;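 active = nuclear translocation activity above 50% at 5 µM, with a well cell count of 50 or more; inconclusive = wells under 50 cells across six images, flagged as toxic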;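 note: per-cell ratio of nuclear to cytoplasmic median beta-catenin stain intensity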
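Signal – beta-catenin immunofluorescence imaging with DAPI · Test system – human HeLa cell line · Dosing – 5 µM primary single dose, 0.1% DMSO, 0.02–20 µM confirmation series · Measure – % activation, nuclear-to-cytoplasmic median beta-catenin signal ratio per cell · Incubation – 24 h compound exposure at 37°C, 5% CO2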
ROMK retest – confirmation of human ROMK potassium channel modulators | shares compounds with ROMK mod | ROMK thallium flux, fluorescence ratio; stronger effect = lower value | normalized thallium flux (F/F0 slope) at 10 µM | actives 54% (n = 3,000);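 active = Flux at 10 µM at least 3 SD below or above vehicle control mean in one or both replicates; inconclusive = no clear call, values can overlap the other calls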
Numbers stand for hits; n = inactive; u = inconclusive; x = no result shown. Most compounds without a hit are left out; they make up all but 3.7% or so of the library.

SMILES | DTT redox prof | ROMK mod | MT stabilize HCS | Cl transport mod | bCat nuc transl | ROMK retest
CC(=O)/C(=C/c1ccccc1)C(=O)Nc1ccccc1C | n | -3.6 | n | n | n | 0.048
CCN(CC)S(=O)(=O)c1cc(C(=O)OCC(=O)Nc2cccc(Br)c2)ccc1F | n | n | n | n | n | x
Cc1ccc(Cc2ccc(C(=O)NNC(N)=S)o2)cc1 | n | n | n | n | n | x
N#C/C(=C\c1ccncc1)c1nc2ccccc2c(=O)[nH]1 | n | -4.93 | n | n | n | 0.0512
O=C(NC1CCCCCCC1)C1c2ccccc2C(=O)N1Cc1ccco1 (stereo not drawn) | n | x | n | n | n | u
COc1ccccc1-c1cc(C(F)(F)F)nc(S(=O)(=O)CCCC(=O)N2CCOCC2)n1 | n | -3.39 | n | x | n | u
COc1cccc(CNC(=O)CCC2CCCN(C/C=C/c3ccccc3OC)C2)c1 (stereo not drawn) | n | -5.5 | n | n | n | 0.065
C#CCOCCOCCOCCNc1nc(N2CCN(C(=O)[C@H]([C@@H](C)O)n3cc(CCCCN)nn3)CC2)nc(N2CCN(C(=O)[C@H](Cc3ccc(O)cc3)n3cc(CCO)nn3)CC2)n1 | n | 2 | n | n | x | n
O=C(/C(=C/c1cccnc1)n1ccnc1)c1ccc(Cl)cc1Cl | x | -5.6 | x | n | n | 0.03
COc1cc(/C=N/Nc2nncn2/N=C/c2ccc(O)c(OC)c2)ccc1O | n | n | n | n | n | x
C=CCN1C=CC(=CC=C(C#N)C#N)C=C1 | x | -7.5 | x | n | n | 0.034
CCc1nnc(NS(=O)(=O)c2ccc(N/C=C\C(=O)c3cccc4ccccc34)cc2)s1 | n | n | n | n | n | x
COc1cccc(NC(=O)c2cc([N+](=O)[O-])ccc2NCc2cccnc2)c1 | n | -6.66 | n | n | n | 0.0297
Cc1cc(Br)ccc1SCC(=O)OCC(=O)Nc1ccccc1C#N | n | x | n | n | n | x
COc1cccc(CC(NC(C)=O)C(=O)NC2CCN(c3c(Cc4ccccc4)c(C)nc4ncnn34)CC2)c1 (stereo not drawn) | n | n | n | n | n | n
CCc1nnc(NS(=O)(=O)c2ccc(N/C=C/C(=O)c3ccc(OC)cc3)cc2)s1 | n | 4.1 | n | n | n | n
Cc1ccc(S(=O)(=O)Nc2ccccc2C(=O)Nc2nc(-c3ccc(F)cc3)cs2)cc1 | n | x | n | n | n | 0.0571
CCCCC1=NN(C(=O)c2ccncc2)C(O)(C(F)(F)F)C1 (stereo not drawn) | x | x | x | n | n | x
CCCS(=O)(=O)c1c(S(=O)(=O)CCC)c2ccc(C(N)=O)cn2c1C(=O)c1ccc(OC)cc1 | n | n | n | n | n | 0.061
Fc1c(CSC(=S)N2CCOCC2)cccc1CSC(=S)N1CCOCC1 | x | n | x | n | n | x
CCCCCCc1ccc(-c2ncc(N)cn2)cc1 | n | -4.3 | n | n | n | n
COc1ccc(Cl)cc1NC(=S)N(CCCN1CCOCC1)Cc1cn(C)c2ccccc12 | n | -3.9 | n | n | n | n
CSc1nn2c(C(F)(F)F)cc(C(F)(F)F)nc2c1C(=O)O | x | x | x | n | n | x
COc1cc2c(cc1OC)CN(Cc1cc(OC)c(O)c(OC)c1)CC2 | n | n | n | n | n | x
CCCN1C/C(=C/c2ccc3c(c2)OCO3)C(=O)/C(=C/c2ccc3c(c2)OCO3)C1 | n | x | n | n | n | x
SMILES | DTT redox prof | ROMK mod | MT stabilize HCS | Cl transport mod | bCat nuc transl | ROMK retest
CCN(CC)S(=O)(=O)c1ccc(OC)c(NC(=S)Nc2cc(C)ccc2C)c1 | n | n | n | n | n | x
CC1(C)NC(=O)N(CCCCOc2ccc(Cl)cc2C=O)C1=O | n | 3.9 | n | n | n | n
Cc1cccc(N2C(N)=C(C#N)C(C#N)(C#N)C2c2ccccc2)c1 (stereo not drawn) | n | x | n | n | n | 0.056
CCOc1ccc2nc(C)cc(C(=O)O)c2c1 | n | 1.9 | n | n | n | n
CC1C(=NO)C(C)C(c2ccc(N(C)C)cc2)NC1c1ccc(N(C)C)cc1 (stereo not drawn) | n | -4.4 | n | n | x | 0.067
COC(=O)C1C(=O)C2=C(CC1C)NC(C)=C(C(=O)OCc1ccc(OC)cc1)C2c1ccc(C)o1 (stereo not drawn) | n | x | n | n | x | x
O=C(COC(=O)c1ccc(NS(=O)(=O)c2cccs2)cc1O)NCc1ccccc1 | n | 3.6 | 24 | n | 76 | n
O=c1[nH]sc2ccccc12 | n | -4.5 | n | x | n | 0.052
CCCn1c(SCC(=O)N2CCCC(C)C2)nnc1-c1ccccn1 (stereo not drawn) | n | n | n | n | n | x
Cc1oc(S(=O)(=O)N2CCOCC2)cc1C(=O)Nc1ccc(Cl)cc1 | x | n | x | n | n | x
N#C/C(=C/c1ccc(F)cc1)C(N)=S | n | -3.1 | n | n | n | 0.051
COc1cccc(CN2C(=O)c3cccc(N)c3C2=O)c1 | n | -2.13 | n | n | n | 0.0568
Cc1c(C(=O)NCc2ccc(S(N)(=O)=O)cc2)oc2ccc(Cl)cc12 | n | n | n | n | n | x
Cc1ccc(NC(=O)C(Nc2ccccc2)c2ccccc2)cc1 (stereo not drawn) | n | x | n | n | n | n
COc1ccc(CN(C2CCCCC2C)S(=O)(=O)c2ccc(S(=O)(=O)N(C)C)cc2)cc1OC (stereo not drawn) | n | x | n | n | n | n
Cc1cc(Cl)ccc1N(CC(=O)N=Nc1c(O)[nH]c2ccccc12)S(C)(=O)=O | n | n | n | x | n | x
CCOCCCNC(=O)/C(C#N)=C/c1cc(OC)c(O)c([N+](=O)[O-])c1 | n | 3.02 | 23.6 | n | n | n
CC(C)[C@H](CO)N(Cc1cccc(F)c1)c1nc(Nc2cccc(Cl)c2)c2ncn(C(C)C)c2n1 | x | x | x | n | n | x
CCCN1C(=O)/C(=C\C=C2\N(CC)c3ccccc3C2(C)C)SC1=S | n | -7.5 | n | n | n | 0.053
Cc1ccc(/C=N/NC(=O)c2cccs2)s1 | n | n | n | n | n | x
CCOC(=O)C1=C(C)OC(N)=C(C#N)C1c1ccc(C)s1 (stereo not drawn) | n | 3.2 | n | n | n | 0.064
CCOC(=O)c1cnn(-c2nc(-c3cccc(F)c3)cs2)c1C(F)(F)F | n | x | n | n | x | x
Cn1c(N2CCOCC2)nc2c1c(=O)n(Cc1ccc(Cl)c(Cl)c1)c(=O)n2C | n | -3.75 | n | n | x | 0.0678
CC(=O)Nc1ccc(S(=O)(=O)N2c3ccccc3C(C)=CC2(C)C)cc1 | n | 2.11 | 8.6 | n | 81.2 | n
Cn1c(=O)c([N+](=O)[O-])c(-n2ccnc2)c2ccccc21 | n | -8.34 | n | n | n | 0.0475
CCN(CC)S(=O)(=O)c1ccc(-c2csc(C)n2)s1 | x | x | x | x | n | x
O=C(NCC(c1cccs1)N1CCOCC1)c1ccccc1NS(=O)(=O)c1cc([N+](=O)[O-])ccc1Cl (stereo not drawn) | n | x | n | n | n | 0.068
O=C(CSc1ccc2ccccc2n1)NCc1ccc2c(c1)OCO2 | n | -5.2 | n | n | n | u
CCCN1C(=O)c2cc(C(=O)Nc3ccc(OC)cc3OC)ccc2C1Nc1ccc(OC)cc1OC (stereo not drawn) | n | -3.7 | n | n | n | u
